Experimental data from ChEMBL document CHEMBL4038305, “Benzoxaborole Antimalarial Agents. Part 5. Lead Optimization of Novel Amide Pyrazinyloxy Benzoxaboroles and Identification of a Preclinical Candidate” (J Med Chem, 2017).

Legend:
[1] = test system: Plasmodium berghei; experiment: Antimalarial activity against Plasmodium berghei infected in Swiss Webster mouse assessed as mouse survival rate at 100 mg/kg administered once daily via oral gavage for 4 consecutive days beginning 1 hr after infection measured on day 5 post infection relative to control; type: functional
How it was run: (§1)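 Mice given an intraperitoneal injection of P. berghei-infected erythrocytes taken from a previously infected animal. Oral dosing once daily for 4 consecutive days, starting 1 h after infection. Vehicle: polyethylene glycol 300/propylene glycol/water (weight ratio 55/25/20). Percent survival recorded daily from day 4 to day 20. Chloroquine 30 mg/kg and vehicle-only groups served as controls.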

[2] = test system: Plasmodium berghei; experiment: Antimalarial activity against Plasmodium berghei infected in Swiss Webster mouse assessed as mouse survival rate at 100 mg/kg administered once daily via oral gavage for 4 consecutive days beginning 1 hr after infection measured on day 8 post infection relative to control; type: functional; how it was run: as §1
[3] = test system: Plasmodium berghei; experiment: Antimalarial activity against Plasmodium berghei infected in Swiss Webster mouse assessed as mouse survival rate at 1 mg/kg administered once daily via oral gavage for 4 consecutive days beginning 1 hr after infection measured on day 4 post infection relative to control; type: functional; how it was run: as §1
[4] = test system: Plasmodium falciparum; experiment: Antimalarial activity against chloroquine-sensitive Plasmodium falciparum 3D7 infected in human erythrocytes assessed as reduction in [3H]-hypoxanthine incorporation preincubated for 24 hrs followed by [3H]-hypoxanthine addition measured after 24 hrs by scintillation counting method; type: functional, cell-based
How it was run: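 P. falciparum 3D7 cultures were exposed to the compound for 48 h, with atovaquone as the reference control. IC50 was taken from three replicates.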

[5] = test system: Plasmodium berghei; experiment: Antimalarial activity against Plasmodium berghei infected in Swiss Webster mouse assessed as mouse survival rate at 100 mg/kg administered once daily via oral gavage for 4 consecutive days beginning 1 hr after infection measured on day 7 post infection relative to control; type: functional; how it was run: as §1
[6] = test system: Plasmodium berghei; experiment: Antimalarial activity against Plasmodium berghei infected in Swiss Webster mouse assessed as mouse survival rate at 200 mg/kg administered once daily via oral gavage for 4 consecutive days beginning 1 hr after infection measured on day 9 post infection relative to control; type: functional
How it was run: (§2)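 P. berghei-infected erythrocytes taken from a previously infected mouse were injected intraperitoneally. Oral dosing, once daily for 4 consecutive days, began 1 h after infection, in polyethylene glycol 300/propylene glycol/water (55/25/20 by weight). Chloroquine at 30 mg/kg was the positive control, with a vehicle-only group. Percent survival was recorded daily from day 4 to day 20.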

[7] = test system: Plasmodium berghei; experiment: Antimalarial activity against Plasmodium berghei infected in Swiss Webster mouse assessed as mouse survival rate at 3 mg/kg administered once daily via oral gavage for 4 consecutive days beginning 1 hr after infection measured on day 5 post infection relative to control; type: functional; how it was run: as §2
[8] = test system: Plasmodium berghei; experiment: Antimalarial activity against Plasmodium berghei infected in Swiss Webster mouse assessed as mouse survival rate at 100 mg/kg administered once daily via oral gavage for 4 consecutive days beginning 1 hr after infection measured on day 4 post infection relative to control; type: functional; how it was run: as §1
[9] = test system: Plasmodium berghei; experiment: Antimalarial activity against Plasmodium berghei infected in Swiss Webster mouse assessed as mouse survival rate at 3.7 mg/kg administered once daily via oral gavage for 4 consecutive days beginning 1 hr after infection measured on day 5 post infection relative to control; type: functional; how it was run: as §2
[10] = test system: Plasmodium berghei; experiment: Antimalarial activity against Plasmodium berghei infected in Swiss Webster mouse assessed as mouse survival rate at 200 mg/kg administered once daily via oral gavage for 4 consecutive days beginning 1 hr after infection measured on day 6 post infection relative to control; type: functional; how it was run: as §2
[11] = test system: Plasmodium berghei; experiment: Antimalarial activity against Plasmodium berghei infected in Swiss Webster mouse assessed as mouse survival rate at 1 mg/kg administered once daily via oral gavage for 4 consecutive days beginning 1 hr after infection measured on day 7 post infection relative to control; type: functional; how it was run: as §1
[12] = test system: Plasmodium berghei; experiment: Antimalarial activity against Plasmodium berghei infected in Swiss Webster mouse assessed as mouse survival rate at 200 mg/kg administered once daily via oral gavage for 4 consecutive days beginning 1 hr after infection measured on day 8 post infection relative to control; type: functional; how it was run: as §2
[13] = test system: Plasmodium berghei; experiment: Antimalarial activity against Plasmodium berghei infected in Swiss Webster mouse assessed as mouse survival rate at 200 mg/kg administered once daily via oral gavage for 4 consecutive days beginning 1 hr after infection measured on day 10 post infection relative to control; type: functional; how it was run: as §2
[14] = test system: Plasmodium berghei; experiment: Antimalarial activity against Plasmodium berghei infected in Swiss Webster mouse assessed as mouse survival rate at 100 mg/kg administered once daily via oral gavage for 4 consecutive days beginning 1 hr after infection measured on day 6 post infection relative to control; type: functional; how it was run: as §1
[15] = test system: Plasmodium berghei; experiment: Antimalarial activity against Plasmodium berghei infected in Swiss Webster mouse assessed as mouse survival rate at 33 mg/kg administered once daily via oral gavage for 4 consecutive days beginning 1 hr after infection measured on day 6 post infection relative to control; type: functional; how it was run: as §2
[16] = test system: Plasmodium berghei; experiment: Antimalarial activity against Plasmodium berghei infected in Swiss Webster mouse assessed as mouse survival rate at 33 mg/kg administered once daily via oral gavage for 4 consecutive days beginning 1 hr after infection measured on day 5 post infection relative to control; type: functional; how it was run: as §2
[17] = test system: Plasmodium berghei; experiment: Antimalarial activity against Plasmodium berghei infected in Swiss Webster mouse assessed as mouse survival rate at 3 mg/kg administered once daily via oral gavage for 4 consecutive days beginning 1 hr after infection measured on day 6 post infection relative to control; type: functional; how it was run: as §2
[18] = test system: Plasmodium berghei; experiment: Antimalarial activity against Plasmodium berghei infected in Swiss Webster mouse assessed as mouse survival rate at 33 mg/kg administered once daily via oral gavage for 4 consecutive days beginning 1 hr after infection measured on day 7 post infection relative to control; type: functional; how it was run: as §2
[19] = test system: Plasmodium berghei; experiment: Antimalarial activity against Plasmodium berghei infected in Swiss Webster mouse assessed as mouse survival rate at 11 mg/kg administered once daily via oral gavage for 4 consecutive days beginning 1 hr after infection measured on day 7 post infection relative to control; type: functional; how it was run: as §2
[20] = test system: Plasmodium berghei; experiment: Antimalarial activity against Plasmodium berghei infected in Swiss Webster mouse assessed as mouse survival rate at 11 mg/kg administered once daily via oral gavage for 4 consecutive days beginning 1 hr after infection measured on day 6 post infection relative to control; type: functional; how it was run: as §2
[21] = test system: Plasmodium falciparum; experiment: Antimalarial activity against chloroquine-resistant Plasmodium falciparum W2 infected in human erythrocytes after 48 hrs by YOYO-1 dye based flow cytometric analysis; type: functional, cell-based; details: W2, 48 h
How it was run: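 P. falciparum W2 cultures were exposed to the compound for 48 h, with artemisinin and chloroquine as reference controls. IC50 was taken from two independent replicates.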

[22] = test system: Plasmodium berghei; experiment: Antimalarial activity against Plasmodium berghei infected in Swiss Webster mouse assessed as mouse survival rate at 200 mg/kg administered once daily via oral gavage for 4 consecutive days beginning 1 hr after infection measured on day 4 post infection relative to control; type: functional; how it was run: as §2
[23] = test system: Plasmodium berghei; experiment: Antimalarial activity against Plasmodium berghei infected in Swiss Webster mouse assessed as mouse survival rate administered once daily via oral gavage for 4 consecutive days beginning 1 hr after infection measured on day 4 post infection; type: functional; how it was run: as §1
[24] = test system: Plasmodium berghei; experiment: Antimalarial activity against Plasmodium berghei infected in Swiss Webster mouse assessed as mouse survival rate at 11 mg/kg administered once daily via oral gavage for 4 consecutive days beginning 1 hr after infection measured on day 4 post infection relative to control; type: functional; how it was run: as §2
[25] = test system: Plasmodium berghei; experiment: Antimalarial activity against Plasmodium berghei infected in Swiss Webster mouse assessed as mouse survival rate at 200 mg/kg administered once daily via oral gavage for 4 consecutive days beginning 1 hr after infection measured on day 5 post infection relative to control; type: functional; how it was run: as §2
[26] = test system: Plasmodium berghei; experiment: Antimalarial activity against Plasmodium berghei infected in Swiss Webster mouse assessed as mouse survival rate at 1 mg/kg administered once daily via oral gavage for 4 consecutive days beginning 1 hr after infection measured on day 5 post infection relative to control; type: functional; how it was run: as §1
[27] = test system: Plasmodium berghei; experiment: Antimalarial activity against Plasmodium berghei infected in Swiss Webster mouse assessed as mouse survival rate at 33 mg/kg administered once daily via oral gavage for 4 consecutive days beginning 1 hr after infection measured on day 4 post infection relative to control; type: functional; how it was run: as §2
[28] = test system: Plasmodium berghei; experiment: Antimalarial activity against Plasmodium berghei infected in Swiss Webster mouse assessed as mouse survival rate at 200 mg/kg administered once daily via oral gavage for 4 consecutive days beginning 1 hr after infection measured on day 11 post infection relative to control; type: functional; how it was run: as §2
[29] = test system: Plasmodium berghei; experiment: Antimalarial activity against Plasmodium berghei infected in Swiss Webster mouse assessed as mouse survival rate at 3 mg/kg administered once daily via oral gavage for 4 consecutive days beginning 1 hr after infection measured on day 4 post infection relative to control; type: functional; how it was run: as §2
[30] = test system: Plasmodium berghei; experiment: Antimalarial activity against Plasmodium berghei infected in Swiss Webster mouse assessed as mouse survival rate at 100 mg/kg administered once daily via oral gavage for 4 consecutive days beginning 1 hr after infection measured on day 9 post infection relative to control; type: functional; how it was run: as §1
[31] = test system: Plasmodium berghei; experiment: Antimalarial activity against Plasmodium berghei infected in Swiss Webster mouse assessed as mouse survival rate at 1 mg/kg administered once daily via oral gavage for 4 consecutive days beginning 1 hr after infection measured on day 6 post infection relative to control; type: functional; how it was run: as §1
[32] = test system: Plasmodium berghei; experiment: Antimalarial activity against Plasmodium berghei infected in Swiss Webster mouse assessed as mouse survival rate at 3 mg/kg administered once daily via oral gavage for 4 consecutive days beginning 1 hr after infection measured on day 7 post infection relative to control; type: functional; how it was run: as §2
[33] = test system: Plasmodium berghei; experiment: Antimalarial activity against Plasmodium berghei infected in Swiss Webster mouse assessed as mouse survival rate at 200 mg/kg administered once daily via oral gavage for 4 consecutive days beginning 1 hr after infection measured on day 7 post infection relative to control; type: functional; how it was run: as §2
[34] = test system: Plasmodium falciparum; experiment: Antimalarial activity against Plasmodium falciparum K1 infected in human erythrocytes assessed as reduction in [3H]-hypoxanthine incorporation preincubated for 24 hrs followed by [3H]-hypoxanthine addition measured after 24 hrs by scintillation counting method; type: functional, cell-based
[35] = test system: Plasmodium falciparum; experiment: Antimalarial activity against Plasmodium falciparum NF54 infected in human erythrocytes assessed as reduction in [3H]-hypoxanthine incorporation preincubated for 24 hrs followed by [3H]-hypoxanthine addition measured after 24 hrs by scintillation counting method; type: functional, cell-based
[36] = test system: Plasmodium falciparum; experiment: Antimalarial activity against Plasmodium falciparum Dd2 infected in human erythrocytes assessed as reduction in [3H]-hypoxanthine incorporation preincubated for 24 hrs followed by [3H]-hypoxanthine addition measured after 24 hrs by scintillation counting method; type: functional, cell-based
[37] = test system: Plasmodium falciparum; experiment: Antimalarial activity against Plasmodium falciparum TM90C2B infected in human erythrocytes assessed as reduction in [3H]-hypoxanthine incorporation preincubated for 24 hrs followed by [3H]-hypoxanthine addition measured after 24 hrs by scintillation counting method; type: functional, cell-based
[38] = test system: Plasmodium falciparum; experiment: Antimalarial activity against intraerythrocytic stage of Plasmodium falciparum assessed as time required for maximal killing effect at 10 times IC50 preincubated for 24 hrs followed by [3H]-hypoxanthine addition measured after 24 hrs by scintillation counting method; type: functional
How it was run: (§3)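 In vitro P. falciparum parasite reduction ratio assay run at 10×, 30× and 100× IC50. Derived parameters: lag phase (time to maximal killing), PRR (parasites killed per life cycle) and PCT99.9% (time to clear 99.9% of the initial parasite population).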

[39] = test system: Plasmodium falciparum; experiment: Antimalarial activity against intraerythrocytic stage of Plasmodium falciparum assessed as time required to clear 99.9% of initial parasite population at 10 times IC50 preincubated for 24 hrs followed by [3H]-hypoxanthine addition measured after 24 hrs by scintillation counting method; type: functional; how it was run: as §3
[40] = test system: Plasmodium falciparum; experiment: Antimalarial activity against intraerythrocytic stage of Plasmodium falciparum assessed as parasite reduction ratio at 10 times IC50 preincubated for 24 hrs followed by [3H]-hypoxanthine addition measured after 24 hrs by scintillation counting method; type: functional; how it was run: as §3

Work on `CC[C@H](CO)NC(=O)c1cnc(Oc2ccc3c(c2C)B(O)OC3)cn1` yielded a survival at 100 mg/kg [1] of 100%, a survival at 100 mg/kg [2] of 80% and a survival at 1 mg/kg [3] of 100%. For the same molecule, the IC50 [4] was 403 nM, the survival at 100 mg/kg [5] was 100% and the survival at 200 mg/kg [6] was 60%. For the same molecule, the survival at 3 mg/kg [7] was 100%, the survival at 100 mg/kg [8] was 100% and the survival at 3.7 mg/kg [9] was 100%. The survival at 200 mg/kg [10] was 100%, the survival at 1 mg/kg [11] was 0% and the survival at 200 mg/kg [12] was 100%. It also gave a survival at 200 mg/kg [13] of 20%, a survival at 100 mg/kg [14] of 100% and a survival at 33 mg/kg [15] of 100%. For the same molecule, the survival at 33 mg/kg [16] was 100%, the survival at 3 mg/kg [17] was 100% and the survival at 33 mg/kg [18] was 0%. It also gave a survival at 11 mg/kg [19] of 0%, a survival at 11 mg/kg [20] of 100% and an IC50 [21] of 136 nM. It also gave a survival at 200 mg/kg [22] of 100%, an ED90 [23] of 43.3 mg/kg and a survival at 11 mg/kg [24] of 100%. For the same molecule, the survival at 200 mg/kg [25] was 100%, the survival at 1 mg/kg [26] was 100% and the survival at 33 mg/kg [27] was 100%. For the same molecule, the survival at 200 mg/kg [28] was 0%, the survival at 3 mg/kg [29] was 100% and the survival at 100 mg/kg [30] was 0%. The survival at 1 mg/kg [31] was 100%, the survival at 3 mg/kg [32] was 0% and the survival at 200 mg/kg [33] was 100%.

Molecule `O=C1C(O)=C([C@H]2CC[C@H](c3ccc(Cl)cc3)CC2)C(=O)c2ccccc21` [ATOVAQUONE] has an IC50 [34] of 0.7 nM, an IC50 [35] of 1 nM and an IC50 [36] of 2 nM. It also gave an IC50 [37] of over 35 nM, a Time [38] of 48 h and a T99.9% [39] of 81 h. The “log(ratio)” value [40] was 2.9.
